Shown are actives, neighbours in structure and some others; about 3.1% of the full set was active somewhere.
aDG glyco act – activators of alpha-DG glycosylation, primary screen, uHTS, Pro5-aDG cells, AlphaScreen. actives 0.22% (n = 360,000). alpha-DG glycosylation AlphaScreen (IIH6); 0% Pro5, 100% B10-LARGE cell signal. activation, % at 10 µM;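 active means activation of at least 8% versus controls, or a plate z-score of at least 8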;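 further: Pro5 are CHO cells carrying HIG-tagged alpha-DG that lacks glycosylation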
MPTP inh – mitochondrial permeability transition pore inhibitors, primary screen, biochemical, isolated mouse mitochondria, absorbance. inhibition, % at 10 µM. Ca2+ swelling absorbance, 30 min. actives 1.4% (n = 360,000);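 active means inhibition of 50% or more, scaled per plate between neutral and stimulator controls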;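 further: 0% = DMSO wells given calcium and 100% = 1 mM EGTA wells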
ADAM10 inh – human ADAM10 inhibitors, primary screen, biochemical, QFRET, HTS; Disintegrin and metalloproteinase domain-containing protein 10 (Homo sapiens), O14672; recombinant ADAM10, EDANS/DABCYL FRET peptide cleavage, 3 h; inhibition, % at 7 µM; actives 0.62% (n = 370,000);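 active means inhibition above a per-campaign cutoff equal to the mean of compounds falling between control-based bounds plus 3 SD, cut at about 20% in these data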;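 further: 0% = DMSO wells while the 100% control is not disclosed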
Target sequence (O14672 214-748 limits assumed): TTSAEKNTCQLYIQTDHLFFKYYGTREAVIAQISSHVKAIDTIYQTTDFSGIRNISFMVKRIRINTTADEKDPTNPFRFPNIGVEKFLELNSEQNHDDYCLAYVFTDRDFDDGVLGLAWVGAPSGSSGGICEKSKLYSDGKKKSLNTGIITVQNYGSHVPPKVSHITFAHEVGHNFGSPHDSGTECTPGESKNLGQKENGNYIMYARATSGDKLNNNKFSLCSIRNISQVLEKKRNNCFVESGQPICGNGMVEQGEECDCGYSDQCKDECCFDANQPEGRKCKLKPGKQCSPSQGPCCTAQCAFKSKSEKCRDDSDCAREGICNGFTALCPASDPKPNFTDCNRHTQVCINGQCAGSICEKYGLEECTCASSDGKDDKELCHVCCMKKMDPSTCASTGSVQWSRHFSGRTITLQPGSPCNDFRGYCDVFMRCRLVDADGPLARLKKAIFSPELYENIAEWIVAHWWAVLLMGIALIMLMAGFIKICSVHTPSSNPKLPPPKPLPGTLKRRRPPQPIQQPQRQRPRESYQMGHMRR
V-ATPase pH – regulators of yeast V-ATPase proton pumping, primary screen, pHLuorin cytosolic pH fluorescence. S. cerevisiae. response, % at 10 µM. actives 0.37% (n = 350,000). AID 504577, 2011; in the data active means response mostly above about 7.3%, no sharp cut-off; inactive means mostly below about 5.4%; further: actives read high
ADAM17 inh – ADAM17 inhibitors, primary screen, biochemical, QFRET | Disintegrin and metalloproteinase domain-containing protein 17 (Homo sapiens), P78536 | recombinant ADAM17, EDANS/DABCYL FRET peptide cleavage | inhibition, % at 6.95 µM | actives 0.83% (n = 370,000) | AID 720648, 2013;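 active means inhibition above the mean of compounds lying between control limits plus 3 SD, set per campaign, cut at about 8.5% in these data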;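 further: 0% = DMSO-only wells as the low control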
Lipid droplet – inhibitors of hepatocyte lipid droplet formation, primary screen, imaging, high-throughput imaging, BODIPY stain. AML12 mouse hepatocytes, oleate lipid droplets. inhibition, % at 6.5 µM. actives 0.4% (n = 240,000). AID 1656, 2009;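 active means lipid droplet intensity inhibited by at least 50%, with more than 500 cells counted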
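material = mouse AML12 hepatocyte cell line, fixed after treatment | also added = 100 µM oleic acid challenge | doses = compound at 6.5 µM only | schedule = overnight exposure | technique = Image-based BODIPY and DAPI two-channel analysis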
ADAM10 ctr – ADAM10 inhibitors, counter-screen for ADAM17 exosite inhibitor project, biochemical, FRET, human ADAM10; shares compounds with ADAM17 inh; recombinant ADAM10, EDANS/DABCYL FRET peptide cleavage, 3 h; inhibition, % at 6.95 µM; actives 47% (n = 2,900); AID 743256, 2014;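 active means mean inhibition over the triplicate runs exceeds the activity threshold set in the earlier primary screen, cut at about 20% in these data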;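 further: 0% = DMSO wells and 100% = marimastat wells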
ADAM17 confirm – ADAM17 inhibitors, hit retest, confirmation, biochemical, QFRET peptide cleavage. AID 743257, 2014. actives 65% (n = 2,900). shares compounds with ADAM17 inh. inhibition, % at 6.95 µM. recombinant ADAM17, EDANS/DABCYL QFRET peptide cleavage;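 active means mean inhibition across replicates above the hit cutoff set in the primary screen, cut at about 8.5% in these data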;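 further: 0% = DMSO wells and 100% = marimastat wells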
The depositor's hits bear a star; . = no result shown.

SMILES | aDG glyco act | MPTP inh | ADAM10 inh | V-ATPase pH | ADAM17 inh | Lipid droplet | ADAM10 ctr | ADAM17 confirm
Cc1ccccc1N1CCN(CCCN2C(=O)CC(=C(c3ccccc3)c3ccccc3)C2=O)CC1 | 0.0 | 3.5 | 5.1 | 3.8 | 2.0 | 5.2 | . | .
COc1ccc(N(C)S(=O)(=O)c2cccc(C(=O)Nc3ccc4c(c3)OCCO4)c2)cc1 | 0.1 | 0.2 | 13.7 | 6.5 | 10.7* | 0.6 | 24.5* | 13.3*
COc1cc(NC(=O)Cn2nnc(-c3ccccc3N)n2)cc(OC)c1 | 0.5 | 0.0 | 17.6 | 5.2 | 9.6* | . | 0.0 | 1.0
CCC(CC)C(=O)Nc1cccc(C(=O)Nc2ccc(S(=O)(=O)Nc3ccc(C)cc3)cc2)c1 | 0.8 | 11.0 | 18.2 | -0.3 | 8.8* | . | 21.9* | 16.5*
COc1cc(C)nc(NCc2ccccc2)n1 | -0.1 | 2.1 | 0.9 | 0.0 | -1.5 | 35.6 | . | .
CC(CC(=O)OCC(=O)NCc1ccc(Cl)cc1)c1ccccc1 (stereo unspecified) | -0.1 | 2.1 | 0.5 | -0.2 | 10.8* | . | 13.6 | 10.2*
O=C(Oc1ccc(Br)cc1C(=O)/C=C/c1ccccc1F)c1ccco1 | -0.2 | 7.1 | 19.6 | -0.7 | 10.7* | . | 11.0 | 5.3
COC(=O)c1ccc(CSc2nc3c(c(=O)n2-c2ccc(C)cc2)SCC3)o1 | 0.1 | -0.6 | 19.4 | -2.3 | 11.8* | -1.0 | 12.2 | 5.8
Cc1csc(NC(=O)c2ccc(COc3ccc(Cl)c(Cl)c3)o2)n1 | . | . | -1.1 | . | -0.7 | . | . | .
C[C@@H](NC(=O)c1nc[nH]c1C(=O)N[C@@H](Cc1ccccc1)C(=O)OCc1ccccc1)c1ccccc1 | 0.0 | -2.3 | 14.5 | 0.7 | 11.6* | 5.2 | 29.9* | 16.7*
CC(=O)N1CCc2c1cccc2S(=O)(=O)NC(CC(C)C)C(=O)Nc1ccc(F)cc1Cl (stereo unspecified) | . | . | 8.3 | . | -0.7 | . | . | .
O=C(Nc1cccc(Cl)c1)c1cc(F)cc2c1OCOC2 | 0.0 | 0.4 | -11.4 | 3.1 | -7.3 | 0.7 | . | .
COC(=O)C1=C(C)N(c2cccc(C)c2)C(=O)/C1=C\c1cccs1 | -0.3 | 1.2 | 12.1 | 0.5 | 8.7* | . | 5.0 | 5.1
O=C(NCc1cccs1)c1cc(-c2ccccc2)nn1CC1CC(c2cccc([N+](=O)[O-])c2)=NO1 (stereo unspecified) | -0.1 | 0.5 | 15.7 | -2.7 | 11.4* | . | 27.5* | 13.2*
C[C@H]1[C@@H](N(C)Cc2ccccc2)CC[C@@]23CCCN2C(=O)CCC[C@@H]13 | . | . | -4.9 | . | -3.0 | . | . | .
CCCCOC(=O)C1=C(C)Nc2nnnn2C1c1ccccc1Cl (stereo unspecified) | 0.0 | 3.7 | 13.6 | 2.4 | 9.6* | 0.4 | 15.7 | 8.4
CC1CCN(S(=O)(=O)c2ccc3c(c2)N(CC(=O)NCCCN2C(C)CCCC2C)C(=O)CO3)CC1 (stereo unspecified) | -0.2 | -1.6 | 2.5 | -3.7 | 13.5* | 27.4 | 0.1 | 7.9
O=C1NC(Cc2ccccc2)c2nc3ccc(F)cc3c(=O)n2-c2cc(Cl)ccc21 (stereo unspecified) | . | . | 6.3 | . | 12.8* | . | -5.6 | 0.8
COC(=O)C[C@H]1CC[C@@H]2[C@H](COc3ccc(NS(C)(=O)=O)cc3C(=O)N2C)O1 | . | . | -2.0 | . | -5.2 | . | . | .
CCC[C@H]1[C@@H](NC(=O)c2ccc(Cl)c(C(F)(F)F)c2)CC[C@@]23CCCN2C(=O)CCC[C@@H]13 | . | . | 0.7 | . | 0.2 | . | . | .
COc1ccc(NS(=O)(=O)c2cc(NC(=O)CCSc3ccccc3)ccc2OC)cc1 | 0.0 | 5.3 | 14.4 | 2.2 | 10.0* | -10.1 | 42.3* | 21.7*
COC(=O)c1cc2c(c3c4cc(C)ccc4n(S(=O)(=O)c4ccc(C)cc4)c13)C(=O)N(C)C2 | . | . | -3.8 | . | -2.5 | . | . | .
COc1cccc(NC(=O)c2ccc(NC(=O)C(C)(C)C)cc2)c1 | 0.6 | -0.6 | -1.4 | 1.4 | -1.9 | 8.0 | . | .
CCOC(=O)[C@]12CCCC3=C1N(CCC3)C(=O)[C@@H](CC(=O)NCC1CCCCC1)C2 | . | . | -1.1 | . | -0.5 | . | . | .
O=C(CCNC(=O)c1ccc(Cl)cc1)NCCC1=CCCCC1 | 0.2 | 0.9 | 3.9 | -3.1 | 8.7* | . | 13.6 | 9.2*
SMILES | aDG glyco act | MPTP inh | ADAM10 inh | V-ATPase pH | ADAM17 inh | Lipid droplet | ADAM10 ctr | ADAM17 confirm
O=C(c1ccccc1)N1N=C(c2ccccc2)CC1c1ccccc1O (stereo unspecified) | 0.0 | 1.6 | 15.2 | -8.9 | 10.5* | -12.7 | 15.1 | 10.1*
COc1ccc(Nc2cc(C(=O)NCCCN3CCOCC3)c3ccccc3n2)cc1 | 0.0 | -1.1 | 2.8 | 0.1 | -1.6 | -11.7 | . | .
COc1ccc(C2C(C#N)=C(N)Nc3onc(C(C)(C)C)c32)c(OC)c1 (stereo unspecified) | 0.1 | -0.1 | 7.6 | 3.5 | 8.7* | 24.9 | 7.4 | 6.6
Cc1ccc(S(=O)(=O)Nc2nc(C)c(NC(=O)OCCCl)s2)cc1 | -0.2 | 0.8 | -0.1 | -1.2 | 8.9* | 0.8 | 3.0 | 5.9
CCOC(=O)[C@]12CCCCC/C=C\1N(CCc1ccc(Cl)cc1)C(=O)[C@H]2CC(=O)N1CCN(C(=O)C2CC2)CC1 | . | . | 5.8 | . | 5.3 | . | . | .
O=C(Cc1ccc(NC(=O)C2CCCN(C(=O)c3ccccc3)C2)cc1)Nc1ccc(C(=O)N2CCOCC2)cc1 (stereo unspecified) | 0.1 | -0.5 | 2.4 | 1.9 | 10.1* | . | -1.8 | 5.3
NC(=O)C1CCN(c2nc3c(S(=O)(=O)c4ccccc4)nnn3c3ccccc23)CC1 | 0.2 | -1.5 | -1.5 | -0.1 | 12.8* | -10.0 | -8.1 | 2.2
CS/C(=C\[N+](=O)[O-])Nc1ccc(F)cc1 | 0.1 | -10.2 | 11.9 | -0.1 | 12.7* | -24.5 | 6.7 | 3.0
CCN(CC)CCCNC(=O)C1(N[C@@H](Cc2c[nH]c3ccccc23)C(=O)NCC(OC)OC)CCCCC1 | . | . | -3.4 | . | -4.8 | . | . | .
CCCCCCc1c[nH]c2ccc(O)c(-c3ccccc3)c12 | . | . | -9.0 | . | 0.9 | . | . | .
O=C(Nc1cccc(S(=O)(=O)Nc2ccccc2Cl)c1)c1ccc(N2CCCC2)c([N+](=O)[O-])c1 | 0.1 | 9.9 | 18.4 | -0.1 | 11.2* | -6.1 | 40.8* | 23.8*
Cc1[nH]c2ccccc2c1/C=C/c1cc[n+](C)cc1 | 0.0 | -0.9 | 3.0 | 13.0* | 9.4* | . | 5.0 | 4.1
CC(C)c1cc(C(C)C)c(S(=O)(=O)N2CCCC(C(=O)N3CCN(Cc4ccccc4)CC3)C2)c(C(C)C)c1 (stereo unspecified) | . | . | 5.4 | . | 0.3 | . | . | .
